Tests used:
[1] = Oral bioavailability in dog (salt depleted); conditions: in vivo
[2] = Average peak plasma concentration of compound after 1 mg/kg intravenous administration in salt depleted dog; conditions: plasma
[3] = Average peak plasma concentration of compound after 10 mg/kg intraduodenal administration to Ferret; conditions: plasma
[4] = Partition coefficient (logD7.4); conditions: octanol/water, pH 7.4
Canis familiaris [5] = test: Mean arterial pressure response following 1 mg/kg intravenous administration to salt depleted dog; conditions: in vivo
Renin [6] = target: T1, Renin (Rattus norvegicus, UniProt P08424); test: (§1) Tested in vitro for its ability to inhibit the rat plasma renin; type: functional, cell-free
T1 sequence (P08424 whole entry): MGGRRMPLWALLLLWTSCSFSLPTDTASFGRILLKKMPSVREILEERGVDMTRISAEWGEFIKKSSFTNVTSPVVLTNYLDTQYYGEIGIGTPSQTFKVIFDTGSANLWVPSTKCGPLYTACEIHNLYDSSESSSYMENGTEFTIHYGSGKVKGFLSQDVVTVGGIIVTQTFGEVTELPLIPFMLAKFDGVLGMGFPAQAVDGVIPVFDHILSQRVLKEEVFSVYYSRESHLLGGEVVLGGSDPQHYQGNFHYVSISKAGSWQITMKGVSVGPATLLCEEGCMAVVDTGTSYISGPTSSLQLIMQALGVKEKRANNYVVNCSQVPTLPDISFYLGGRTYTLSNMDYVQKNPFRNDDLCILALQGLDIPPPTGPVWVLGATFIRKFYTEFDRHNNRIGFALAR
Summary of the method: (§2)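 IC50 against renin in plasma from the named species (dog, ferret, human, rat); single determination in most cases.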

[7] = Partition coefficient (logD6.5); conditions: octanol/water, pH 6.5
Renin (Canis familiaris) [8] = test: Tested in vitro for its ability to inhibit the dog plasma renin
[9] = Average peak plasma concentration of compound after 10 mg/kg intraduodenal administration to rat; conditions: plasma
[10] = Average area under curve at 10 mg/kg dose after intraduodenal administration to Ferret; conditions: in vivo
[11] = Oral bioavailability in ferret; conditions: in vivo
[12] = Average area under curve at 10 mg/kg intraduodenal administration to salt depleted dog; conditions: in vivo
[13] = Average area under curve for compound at 1 mg/kg dose intravenous administration to Ferret; conditions: in vivo
[14] = Average area under curve for the compound at 10 mg/kg dose after intraduodenal administration to rat; conditions: in vivo
[15] = Average peak plasma concentration of compound after 1 mg/kg intravenous administration to Ferret; conditions: plasma
[16] = Average area under curve for the compound at 1 mg/kg dose after intravenous administration to rat; conditions: in vivo
[17] = target: Renin (Mustela putorius furo); test: Tested in vitro for its ability to inhibit the ferret plasma renin
Renin [18] = target: T2, Renin (Homo sapiens, UniProt P00797); test: Tested in vitro for its ability to inhibit the human plasma renin; type: cell-free; summary of the method: as §2
T2 sequence (P00797 whole entry): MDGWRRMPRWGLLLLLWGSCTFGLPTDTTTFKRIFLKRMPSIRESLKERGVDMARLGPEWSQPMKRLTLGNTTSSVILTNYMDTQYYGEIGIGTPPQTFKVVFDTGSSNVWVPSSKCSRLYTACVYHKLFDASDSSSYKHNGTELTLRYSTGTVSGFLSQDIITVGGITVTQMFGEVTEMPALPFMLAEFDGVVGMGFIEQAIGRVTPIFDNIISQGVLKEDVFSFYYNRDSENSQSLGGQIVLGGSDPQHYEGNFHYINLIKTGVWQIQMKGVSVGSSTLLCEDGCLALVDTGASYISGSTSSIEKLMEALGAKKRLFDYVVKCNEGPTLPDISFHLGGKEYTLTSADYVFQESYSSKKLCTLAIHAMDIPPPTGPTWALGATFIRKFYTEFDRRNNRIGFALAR

Canis familiaris [19] = test: Mean arterial pressure response following 10 mg/kg intraduodenal administration to salt depleted dog; conditions: in vivo, other
[20] = Average peak plasma concentration of compound after 1 mg/kg intravenous administration to rat; conditions: plasma
[21] = Average area under curve at 1 mg/kg intravenous administration to salt depleted dog; conditions: in vivo
[22] = Oral bioavailability in rat; conditions: in vivo, intraduodenal, 10 mg/kg
[23] = Average peak plasma concentration of compound at 10 mg/kg intraduodenal administration in salt depleted dog; conditions: plasma
Homo sapiens = species on record: Homo sapiens; conditions: Liver, Microsome
Renin (Canis familiaris) [24] = test: Tested in vitro for its ability to inhibit the dog plasma renin; remark: listed apart in the source
Renin [25] = target: T1, Renin; test: as §1; type: cell-free; summary of the method: as §2
[26] = target: Renin (Mustela putorius furo); test: Tested in vitro for its ability to inhibit the ferret plasma renin; remark: listed apart in the source

Structure (SMILES) | bioavailability [1] [%] | Cmax [2] [ng/mL] | Cmax [3] [ng/mL] | logD [4] | Arterial pressure (Canis familiaris [5]) [% mmHg min] | logD [7] | Cmax [9] [ng/mL] | AUC [10] [ng·h/mL] | bioavailability [11] [%] | AUC [12] [ng·h/mL] | AUC [13] [ng·h/mL] | AUC [14] [ng·h/mL] | Cmax [15] [ng/mL] | AUC [16] [ng·h/mL] | IC50 (Renin [18]) [nM] | Arterial pressure (Canis familiaris [19]) [% mmHg min] | Cmax [20] [ng/mL] | AUC [21] [ng·h/mL] | bioavailability [22] [%] | Cmax [23] [ng/mL] | other results
CCCC[C@H](N[C@@H](Cc1ccccc1)C(=O)N1CCC(OCOC)CC1)C(=O)N[C@@H](CC1CCCCC1)[C@@H](O)C[C@H](C(=O)NCCC[N+]1([O-])CCOCC1)C(C)C | < 19 | > 5530 | 1180 | 3.6 | 3707 | 3.6 | 140 | 1350 | 20 | 1430 | 668 | 140 | 1830 | 212 | 4.3 | 6881 | 1130 | > 732 | 6 | 420 | IC50 (Renin [6]): 6400 nM; IC50 (Renin (Canis familiaris) [8]): 19 nM; IC50 [17]: 420 nM
CCCC[C@H](N[C@@H](Cc1ccccc1)C(=O)N1CCC(OCOC)CC1)C(=O)N[C@@H](CC1CCCCC1)[C@@H](O)C[C@H](C(=O)NCC(C)(C)N1CCOCC1)C(C)C | 37 | 7560 | 11500 | > 5 | 7589 | > 5 | 600 | 16600 | 63 | 6970 | 2630 | 763 | 2980 | 215 | 9.1 | 8525 | 340 | 1840 | 35 | 1600 | Rate (nM min-1 (nM of cytochrome P450)-1) (Homo sapiens): 4.32; IC50 (Renin (Canis familiaris) [24]): 14 nM; IC50 (Renin [25]): 2100 nM; IC50 [26]: 120 nM
